Assay outcomes: PubChem BioAssay, several laboratories
The list is not random: actives were taken first. Their share in the collection is about 6.4%.
EBV gp42 block = Epstein-Barr virus gp42 inhibitors, primary screen, biochemical, uHTS, fluorescence polarization. Glycoprotein 42 (Epstein-Barr virus (strain AG876)), Q1HVG2. Fluorescence polarization binding assay, mP read-out. inhibition, % (tested at 21.74 µM). hit rate 0.42% among 220,000. AID 1085, 2008; in the data active = inhibition above about 50%
Target sequence (Q1HVG2 whole entry, looked up): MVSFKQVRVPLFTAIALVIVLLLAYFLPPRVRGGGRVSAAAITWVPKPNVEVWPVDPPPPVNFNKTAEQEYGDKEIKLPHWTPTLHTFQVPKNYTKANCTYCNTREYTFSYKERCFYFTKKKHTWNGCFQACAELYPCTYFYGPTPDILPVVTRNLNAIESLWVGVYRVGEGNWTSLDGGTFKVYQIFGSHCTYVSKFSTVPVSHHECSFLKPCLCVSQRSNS
GRIN3A LBD mod = binders of NR3A ligand-binding domain, primary screen, biophysical, differential scanning fluorimetry, uHTS | hit rate 2.5% among 340,000 | NR3A LBD differential scanning fluorimetry, Tm shift; 0% = protein alone, 100% = glycine-bound protein | Tm shift relative to glycine control, % at 25 µM | Glutamate receptor ionotropic, NMDA 3A (GRIN3A) ligand-binding domain;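 active = melting temperature shift of at least 10% of the positive control shift, at one fixed dose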
WT yeast gro inh = growth inhibition of WT strain, primary screen, mitochondrial fusion inhibitor project, WT and mutant strains, chemical genetic | AID 1362, 2008 | mitochondrial fusion phenotypic screen | inhibition, % at 10 µM | hit rate 2.1% among 190,000; in the data active = inhibition above about 58%; tested in S. cerevisiae
CHOP inh = inhibitors of CHOP promoter induction, primary screen, cell-based, unfolded protein response, luciferase reporter. CHO-K1 CHOP-promoter luciferase, tunicamycin-induced, 15-18 h. inhibition, % at 10 µM. hit rate 3.8% among 220,000. AID 2732, 2010;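 active = compounds that reduced the stress-induced luciferase reporter signal by more than about 70% of percent inhibition, limit read from the data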
MPTP block = mitochondrial permeability transition pore inhibitors, primary screen, biochemical, isolated mouse mitochondria, absorbance. Ca2+ swelling absorbance, 30 min. inhibition, % at 10 µM. hit rate 1.4% among 360,000;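 active = inhibition of 50% or more, scaled per plate between neutral and stimulator controls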
TbMetRS inhib = T. brucei MetRS inhibitors, primary screen, biochemical, luminescence; hit rate 0.4% among 360,000; purified T. brucei MetRS, ATP depletion, Kinase-Glo luminescence; inhibition, % at 11.9 µM;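 active = inhibition above a per-plate cutoff of the control wells' mean inhibition plus 3 SD, cut at about 5.5% in these data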
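System: purified T. brucei MetRS enzyme / Detection: Kinase-Glo luciferase luminescence reporting remaining unconsumed ATP / Medium: HEPES buffer with MgCl2, KCl, DTT, spermine, BSA, pyrophosphatase / Replication: singlicate, one well per compound / Evaluation: percent inhibition relative to median high and low control wells / Schedule: 2 h aminoacylation at 25 °C after 15 min preincubation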
Each line names hits and unclear results; the compound was inactive in the other large screens.

CN(CC(=O)NCC(=O)Nc1ccc(F)cc1)C1CCS(=O)(=O)C1 (stereo not given)	none (no result: EBV gp42 block, WT yeast gro inh, CHOP inh)
O=C(NN=Cc1ccc2c(c1)OCO2)NN=Cc1ccc2c(c1)OCO2	GRIN3A LBD mod 25.9 (no result: EBV gp42 block, WT yeast gro inh, CHOP inh)
CCC(=O)c1ccc(N2CCN(C(=O)c3cc([N+](=O)[O-])ccc3N3CCN(C)CC3)CC2)c(F)c1	GRIN3A LBD mod 14
Cc1ccc(N/C(N)=N/c2nc(CSc3ccc(C)cc3)cc(=O)[nH]2)cc1	none
Cc1c(Cl)cccc1NC(=O)Nc1ccccc1C(N)=O	none
C/C(=N/NC(=O)c1ccc(O)cc1)c1cccc([N+](=O)[O-])c1	GRIN3A LBD mod 209
CCn1c2ccccc2c2cc(CN3CCN(Cc4cc(OC)ccc4O)CC3)ccc21	WT yeast gro inh 60
CN1c2ccccc2C(O)=C(C(=S)Nc2ccccc2)S1(=O)=O	none
CC(C)N1C/C(=C/c2cccnc2)C(=O)/C(=C/c2cccnc2)C1	CHOP inh 100
Cc1cc(C)c(NC(=O)COC(=O)c2cccc3c2C(=O)c2ccccc2C3=O)c(C)c1	none
O=C(CCCN1C(=O)c2ccccc2C1=O)Nc1nccs1	none
COc1ccc(N2CCN(CCN3C(=O)c4ccccc4C3=O)CC2)cc1	none (no result: EBV gp42 block, WT yeast gro inh, CHOP inh)
COC(=O)C1=C(C)Nc2nnnn2C1c1cc(OC)ccc1OC (stereo not given)	none
OC(Cc1ccccc1Br)c1ncc(-c2cccc(C(F)(F)F)c2)[nH]1 (stereo not given)	none (no result: EBV gp42 block, GRIN3A LBD mod, WT yeast gro inh, CHOP inh)
N#C/C(=C\c1ccc(-c2ccc(Br)cc2)o1)C(=O)NCCc1c[nH]c2ccccc12	GRIN3A LBD mod 27
CCCCCOC(=O)Cc1c(C)nc(-c2ccccc2)[nH]c1=O	none
Cc1nn(C)cc1/C=N/NC(=S)Nc1ccc(Cl)cc1Cl	GRIN3A LBD mod 18.0
CSc1ccccc1NC(=O)CN(Cc1ccc(Cl)cc1)S(C)(=O)=O	CHOP inh 77
CC(=O)c1ccc(-c2ccccc2[C@H]2[C@H]3C=CC[C@@H](C)[C@@H]3C(=O)N2Cc2ccccc2)cc1	none (no result: GRIN3A LBD mod, WT yeast gro inh, MPTP block, TbMetRS inhib)
O=[N+]([O-])c1ccc(C2=NN(c3ccccc3)C(c3ccco3)C2)cc1 (stereo not given)	GRIN3A LBD mod 339 (no result: WT yeast gro inh)
CC(=O)c1sc(Nc2nc3cc4c(cc3s2)OCO4)nc1C	none
COCCN(Cc1cc2ccccc2[nH]c1=O)C(=O)c1ccccc1OC	none
COc1cc2c(cc1NC(=O)Cn1cnc3c1c(=O)n(C)c(=O)n3C)oc1ccccc12	none (no result: GRIN3A LBD mod, MPTP block, TbMetRS inhib)
c1ccc(N2CCN(Cc3ccc4c(c3)OCO4)CC2)nc1	none (no result: EBV gp42 block, WT yeast gro inh, CHOP inh)
COc1cc(NC(=O)c2ccc(NS(=O)(=O)c3c(C)noc3C)cc2)cc(OC)c1	GRIN3A LBD mod 19
COc1cccc(NC(=O)CN(c2cccc(C(F)(F)F)c2)S(C)(=O)=O)c1	none
Cc1ccc(C)c(S(=O)(=O)N2CCCOC2CNC(=O)C(=O)NCCc2ccccc2)c1 (stereo not given)	none (no result: EBV gp42 block, WT yeast gro inh, CHOP inh)
Cc1occc1C(=O)Nc1ccc2c(c1)CCC2	GRIN3A LBD mod 11
CCn1cc(C(=O)N2CCN(Cc3ccc4c(c3)OCO4)CC2)c(=O)c2ccc(C)nc21	none
CC(=O)Nc1ccc(Nc2ncnc3c2cnn3-c2ccccc2)cc1	GRIN3A LBD mod 19
O=C(NCc1ccc2c(c1)OCO2)c1ccc(CSCc2ccc(Cl)cc2)o1	WT yeast gro inh 59
Oc1c(Br)cc(Br)cc1/C=N/c1nc2c(s1)CCCC2	CHOP inh 86
O=C(CCCCCCCC(=O)c1ccccc1)c1ccccc1	GRIN3A LBD mod 24.1
O=C(CSc1nc2ccccc2[nH]1)Nc1ccc(F)cc1	TbMetRS inhib 17
N#Cc1cc(C(=O)c2cc(Cl)ccc2O)cn(-c2ccccc2)c1=O	none
C/C(=N\NC(=O)c1cc(-c2cccc([N+](=O)[O-])c2)n[nH]1)c1ccc(F)cc1	GRIN3A LBD mod 63 (no result: WT yeast gro inh)
C[C@H](CO)N1C[C@H](C)[C@@H](CN(C)Cc2ccc(F)cc2)Oc2ncc(Br)cc2C1=O	none (no result: EBV gp42 block, GRIN3A LBD mod, WT yeast gro inh, CHOP inh)
COc1ccc(N2C(=O)CN=C2Nc2nc(C)cc(C)n2)cc1	none
O=c1cc2c(nn1Cc1ccc(F)cc1)-c1ccccc1CC2	none
CCOC(=O)c1ccccc1NC(=O)c1c(F)c(F)c(F)c(F)c1F	CHOP inh 73.3
CCc1nnc(NC(=O)CSc2nc(-c3ccccc3)cc(-c3ccc(F)cc3)c2C#N)s1	CHOP inh 84
Cc1ccc(/C=N/Nc2cccc(C(=O)O)c2)s1	CHOP inh 79.7
C[C@H]1[C@H](C)CC[C@]2(C(=O)O)CC[C@]3(C)C(=CC[C@@H]4[C@@]5(C)C[C@@H](O)[C@H](O)C(C)(C)[C@@H]5CC[C@]43C)[C@H]12	CHOP inh 72
Cc1cc(C(=O)OCC(=O)c2ccc(Br)s2)c(C)o1	CHOP inh 79 (no result: GRIN3A LBD mod, MPTP block, TbMetRS inhib)
O=C(COc1ccccc1)Nc1ccncc1	none
CCOC(=O)C1=C(c2ccccc2)OC(N)=C(C#N)C1c1ccc(Br)s1 (stereo not given)	CHOP inh 82
Cc1csc2c(NCCCN3CCOCC3)ncnc12	none (no result: WT yeast gro inh)
O=C(NN1C(=O)C2C(c3ccccc3)C=CC(c3ccccc3)C2C1=O)c1ccccc1 (stereo not given)	none
CCCn1nc(-c2ccccc2)c2nc3ccccc3nc21	EBV gp42 block 65 (no result: MPTP block, TbMetRS inhib)
S=C(NCCc1ccccc1)N1CCc2ccccc2C1	WT yeast gro inh 71
O=C(Nc1ccon1)c1ccc(N2CCCCC2)c([N+](=O)[O-])c1	none
CC(C)CCNc1ncnc2c1nnn2Cc1ccccc1Cl	CHOP inh 79
COC(=O)c1cc2nc(-c3ccc(OC)cc3)cc(C(F)(F)F)n2n1	CHOP inh 70
CCCCCN=C(C)c1c(O)c2ccccc2oc1=O	none
CCC1(CC)C(=O)C2=C3C1[C@H](C(=O)OC)CC(C(=O)OC)C[C@H]3n1c(=O)n(-c3ccccc3)c(=O)n1[C@H]2C (stereo not given in full)	none (no result: EBV gp42 block, WT yeast gro inh, CHOP inh, MPTP block, TbMetRS inhib)
O=C(Nc1ccc(N2CCN(C(=O)c3ccccc3)CC2)c(Cl)c1)c1ccc(Br)o1	CHOP inh 85
CCCOC(=O)CN1C(=O)c2ccccc2C1=O	WT yeast gro inh 79.5
CCN(CC)C(=O)CSc1nc(O)cc(=O)n1-c1ccccc1OC	none (no result: EBV gp42 block, WT yeast gro inh, CHOP inh)
Cc1cc(NC(=O)Nc2cccc(Cl)c2)no1	none (no result: EBV gp42 block, GRIN3A LBD mod, WT yeast gro inh, CHOP inh)
CSc1cccc(NC(=O)CN(Cc2ccc(Cl)cc2)S(C)(=O)=O)c1	CHOP inh 93
COC(=O)C(NC(=O)c1ccccc1C)(Nc1ncc(S(=O)(=O)c2ccc([N+](=O)[O-])cc2)s1)C(F)(F)F (stereo not given)	none
COc1ccccc1-c1cc2nc(C)c(CCC(=O)NCc3ccc(F)cc3)c(C)n2n1	none (no result: WT yeast gro inh)
CC(=O)c1c(N2CCN(C)CC2)nc(=S)n(Cc2ccccc2)c1C	GRIN3A LBD mod 10
CSc1nc2c(cc1C#N)C(=O)CC(C)(C)C2	none
CC(=O)NNC(=S)NC(=O)c1ccccc1	none
